Data as given in ChEMBL document CHEMBL5357024, “MDM2 Antagonist Idasanutlin Reduces HDAC1/2 Abundance and Corepressor Partners but Not HDAC3” (ACS Med Chem Lett, 2024).

What was measured:
Type in all cases: cell-based
[1] = biological target: T1, E3 ubiquitin-protein ligase Mdm2/Histone deacetylase 1 (Homo sapiens) (UniProt Q00987+Q13547); assay: PROTAC activity at MDM2/HDAC1 in human HCT-116 cells assessed as decrease in HDAC1 abundance by measuring remaining activity at 1 uM measured after 24 hrs by Western blot analysis (reference value: 100%)
Procedure, shortened: (§1)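 HCT116 cells seeded in six-well plates for 24 h, then exposed 24 h to compound (0.01–10 μM) or DMSO in fresh medium. Lysis in Tris-HCl/NaCl/NP-40/Triton X-100 with protease inhibitor. Bradford-normalised 30 μg protein per lane. Quantitative Western blot used specific HDAC1, HDAC2, HDAC3, LSD1 or Sin3a antibodies with IRDye secondaries. Abundance compared with DMSO, n = 2 replicates.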

[2] = biological target: T1, E3 ubiquitin-protein ligase Mdm2/Histone deacetylase 1 (Homo sapiens); assay: PROTAC activity at MDM2/HDAC1 in human HCT-116 cells assessed as decrease in HDAC1 abundance by measuring remaining activity at 10 uM measured after 24 hrs by Western blot analysis (reference value: 100%); procedure, shortened: as §1
[3] = biological target: T2, E3 ubiquitin-protein ligase Mdm2/Histone deacetylase 2 (Homo sapiens) (UniProt Q00987+Q92769); assay: PROTAC activity at MDM2/HDAC2 in human HCT-116 cells assessed as decrease in HDAC2 abundance by measuring remaining activity at 1 uM measured after 24 hrs by Western blot analysis (reference value: 100%); procedure, shortened: as §1
[4] = biological target: T1, E3 ubiquitin-protein ligase Mdm2/Histone deacetylase 1 (Homo sapiens); assay: PROTAC activity at MDM2/HDAC1 in human HCT-116 cells assessed as induction of HDAC1 degradation by Western blot analysis; conditions: dose 0.01-10 µM
[5] = biological target: T1, E3 ubiquitin-protein ligase Mdm2/Histone deacetylase 1 (Homo sapiens); assay: PROTAC activity at MDM2/HDAC1 in human HCT-116 cells assessed as decrease in HDAC1 abundance by measuring remaining activity at 0.01 uM measured after 24 hrs by Western blot analysis (reference value: 100%); procedure, shortened: as §1
[6] = biological target: T1, E3 ubiquitin-protein ligase Mdm2/Histone deacetylase 1 (Homo sapiens); assay: PROTAC activity at MDM2/HDAC1 in human HCT-116 cells assessed as decrease in HDAC1 abundance by measuring remaining activity at 0.05 uM measured after 24 hrs by Western blot analysis (reference value: 100%); procedure, shortened: as §1
[7] = biological target: T2, E3 ubiquitin-protein ligase Mdm2/Histone deacetylase 2 (Homo sapiens); assay: PROTAC activity at MDM2/HDAC2 in human HCT-116 cells assessed as decrease in HDAC2 abundance by measuring remaining activity at 5 uM measured after 24 hrs by Western blot analysis (reference value: 100%); procedure, shortened: as §1
[8] = biological target: E3 ubiquitin-protein ligase Mdm2/Histone deacetylase 3 (Homo sapiens) (UniProt Q00987+O15379); assay: PROTAC activity at MDM2/HDAC3 in human HCT-116 cells assessed as reduction in HDAC3 abundance by measuring remaining activity at 0.05 uM measured after 24 hrs by Western blot analysis
Procedure, shortened: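 HCT116 cells in DMEM with 10% FBS and glutamine/penicillin/streptomycin at 37 °C, 5% CO2. Seeded 4 × 10^5 cells/well, after 24 h treated 24 h with DMSO or compound in fresh medium. Lysed in Tris-HCl/NaCl/NP-40/Triton X-100 buffer with protease inhibitor, Bradford-quantified, 30 μg protein per lane. Quantitative Western blot with specific HDAC1/2/3 antibodies, IRDye secondaries, infrared imaging, versus DMSO. n = 2 replicates.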

[9] = biological target: Lysine-specific histone demethylase 1A (Homo sapiens) (UniProt O60341); assay: Induction of LSD1 degradation in human HCT-116 cells assessed as reduction in LSD1 abundance by measuring remaining activity at 10 uM measured after 24 hrs by Western blot analysis (reference value: 100%); procedure, shortened: as §1
[10] = biological target: Lysine-specific histone demethylase 1A (Homo sapiens) (UniProt O60341); assay: Induction of LSD1 degradation in human HCT-116 cells assessed as reduction in LSD1 abundance by measuring remaining activity at 0.01 uM measured after 24 hrs by Western blot analysis (reference value: 100%); procedure, shortened: as §1
[11] = biological target: Lysine-specific histone demethylase 1A (Homo sapiens) (UniProt O60341); assay: Induction of LSD1 degradation in human HCT-116 cells assessed as reduction in LSD1 abundance by measuring remaining activity at 1 uM measured after 24 hrs by Western blot analysis (reference value: 100%); procedure, shortened: as §1
[12] = biological target: Lysine-specific histone demethylase 1A (Homo sapiens) (UniProt O60341); assay: Induction of LSD1 degradation in human HCT-116 cells assessed as reduction in LSD1 abundance by measuring remaining activity at 5 uM measured after 24 hrs by Western blot analysis (reference value: 100%); procedure, shortened: as §1

T1 sequence (Q00987 whole entry, looked up): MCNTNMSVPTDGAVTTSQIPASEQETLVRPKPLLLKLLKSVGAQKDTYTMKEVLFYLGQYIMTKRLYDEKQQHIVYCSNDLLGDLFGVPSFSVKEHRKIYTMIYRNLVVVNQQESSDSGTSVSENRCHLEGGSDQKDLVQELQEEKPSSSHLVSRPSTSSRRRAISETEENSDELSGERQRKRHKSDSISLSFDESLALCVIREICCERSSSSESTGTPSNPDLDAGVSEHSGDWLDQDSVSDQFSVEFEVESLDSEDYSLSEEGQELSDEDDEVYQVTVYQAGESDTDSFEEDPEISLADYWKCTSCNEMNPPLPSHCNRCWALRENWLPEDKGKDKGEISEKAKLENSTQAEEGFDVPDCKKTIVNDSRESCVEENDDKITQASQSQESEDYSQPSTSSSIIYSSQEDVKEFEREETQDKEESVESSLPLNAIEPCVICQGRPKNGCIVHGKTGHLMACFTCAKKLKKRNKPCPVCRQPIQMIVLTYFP
T1 sequence (Q13547 whole entry, looked up): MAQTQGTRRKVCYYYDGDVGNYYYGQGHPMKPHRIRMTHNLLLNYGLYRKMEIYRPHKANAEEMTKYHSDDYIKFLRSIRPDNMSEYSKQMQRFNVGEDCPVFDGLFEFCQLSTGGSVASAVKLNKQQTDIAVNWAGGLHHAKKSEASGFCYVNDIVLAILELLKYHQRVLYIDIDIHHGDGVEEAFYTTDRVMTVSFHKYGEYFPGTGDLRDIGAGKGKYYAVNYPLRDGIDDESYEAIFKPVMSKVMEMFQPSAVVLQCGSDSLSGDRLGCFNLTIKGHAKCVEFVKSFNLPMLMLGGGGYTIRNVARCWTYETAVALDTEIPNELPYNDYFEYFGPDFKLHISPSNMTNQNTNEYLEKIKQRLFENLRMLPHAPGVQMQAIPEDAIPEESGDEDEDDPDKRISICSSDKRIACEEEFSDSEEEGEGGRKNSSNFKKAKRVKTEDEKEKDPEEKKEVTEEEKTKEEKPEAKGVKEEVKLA
T2 sequence (Q00987 whole entry, looked up): as the sequence (Q00987 whole entry, looked up) above
T2 sequence (Q92769 whole entry, looked up): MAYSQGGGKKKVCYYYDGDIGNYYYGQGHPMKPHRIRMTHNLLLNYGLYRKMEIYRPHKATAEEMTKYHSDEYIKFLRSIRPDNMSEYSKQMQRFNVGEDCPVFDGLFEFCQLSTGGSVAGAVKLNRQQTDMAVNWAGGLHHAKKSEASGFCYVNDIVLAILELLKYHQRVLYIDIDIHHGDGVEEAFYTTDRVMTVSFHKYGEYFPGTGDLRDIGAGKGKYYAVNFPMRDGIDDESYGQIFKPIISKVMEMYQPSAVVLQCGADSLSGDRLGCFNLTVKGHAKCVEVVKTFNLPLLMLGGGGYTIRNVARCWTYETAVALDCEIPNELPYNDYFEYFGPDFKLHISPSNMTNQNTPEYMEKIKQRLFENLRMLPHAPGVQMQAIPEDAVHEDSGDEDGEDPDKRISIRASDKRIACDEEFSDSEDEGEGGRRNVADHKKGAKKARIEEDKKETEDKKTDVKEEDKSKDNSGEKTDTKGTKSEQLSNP
Sequence of E3 ubiquitin-protein ligase Mdm2/Histone deacetylase 3 (Homo sapiens) (O15379 whole entry, looked up): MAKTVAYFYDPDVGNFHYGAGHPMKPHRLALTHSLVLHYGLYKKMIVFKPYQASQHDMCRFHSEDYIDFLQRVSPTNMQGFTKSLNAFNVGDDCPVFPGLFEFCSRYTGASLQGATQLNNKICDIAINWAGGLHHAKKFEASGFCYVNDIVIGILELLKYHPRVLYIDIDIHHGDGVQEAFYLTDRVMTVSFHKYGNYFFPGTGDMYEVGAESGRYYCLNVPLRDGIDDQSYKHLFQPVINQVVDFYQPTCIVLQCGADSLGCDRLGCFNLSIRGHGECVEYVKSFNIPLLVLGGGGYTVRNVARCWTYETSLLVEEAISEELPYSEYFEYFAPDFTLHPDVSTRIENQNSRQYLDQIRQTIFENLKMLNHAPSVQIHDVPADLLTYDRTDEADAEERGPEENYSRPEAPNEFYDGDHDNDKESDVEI
Sequence of E3 ubiquitin-protein ligase Mdm2/Histone deacetylase 3 (Homo sapiens) (Q00987 whole entry, looked up): as the sequence (Q00987 whole entry, looked up) above

COc1cc(C(=O)NCCOCCOCCOCCOCCC(=O)Nc2ccc(C(=O)Nc3ccccc3N)cc2)ccc1NC(=O)[C@@H]1N[C@@H](CC(C)(C)C)[C@](C#N)(c2ccc(Cl)cc2F)[C@H]1c1cccc(Cl)c1F
Activity [1]: 43% | Activity [2]: 36% | Activity [3]: 69% | Activity [4]: Dose-Dependent Effect | Activity [5]: 108% | Activity [6]: 88% | Activity [7]: 69% | Activity [8]: 105% | Activity [9]: 65% | Activity [10]: 104% | Activity [11]: 81% | Activity [12]: 70%
